Measurements taken from publication PMC4805660 (Theranostics, 2016).
Structures can show the parent of a compound that is named as a salt.

Key:
Assay type in all cases: in vivo, NMRI nu/nu mice
MPC-mCherry tumors [1] = experiment: Renal; details: for DAred, reduction of renal dopamine excretion [14-28 days pci] / NEred, reduction of renal norepinephrine excretion [14-28 days pci] / NMNred, reduction of renal normetanephrine excretion [14-28 days pci]: doxorubicin 6.9 µmol/kg, AN-238 0.2 µmol/kg, [^177Lu]Lu-DOTATATE 80 MBq/animal, urine LC-MS/MS, compared to control, mean ± SEM
[2] = Body weight monitoring in treated mice; details: doxorubicin 6.9 µmol/kg, AN-238 0.2 µmol/kg, [^177Lu]Lu-DOTATATE 80 MBq/animal
In short: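 Mice carrying growing MPC-mCherry tumours (5 ± 3 mm diameter) were grouped by similar mean tumour volume and randomly assigned to control or therapy; treatment began 15 days pci. Test compounds in Infesol 15 given via tail vein at 0.3 mL/30 g body weight. Three independent experiments followed an identical protocol, with data pooled.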

MPC-mCherry tumors [3] = experiment: ^177Lu activity in MPC-mCherry tumors after treatment, monitored by PLI; details: not decay-corrected, 80 MBq/animal
In short: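 Radioligand was made by heating [177Lu]LuCl3 (pH 5.2, NH4OAc) with 14 nmol peptide at 90 °C for 20 min, giving >97% HPLC radiochemical purity. 80 MBq (1.2 nmol)/mouse was given by tail vein in Infesol 15 from 15 days pci. Tumour ROIs were thresholded on mCherry/reference fluorescence (signal/background 2). PLI signal was expressed as effective and decay-corrected 177Lu activity.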

Row | half-life of effective ^177Lu activity in tumors (MPC-mCherry tumors [3]) | Molecule | DAred, reduction of renal dopamine excretion [14-28 days pci] (MPC-mCherry tumors [1]) | NEred, reduction of renal norepinephrine excretion [14-28 days pci] (MPC-mCherry tumors [1]) | NMNred, reduction of renal normetanephrine excretion [14-28 days pci] (MPC-mCherry tumors [1]) | body weight change after treatment [2] | fold more effective in reducing overall renal monoamine excretion compared to doxorubicin and AN-238 (MPC-mCherry tumors [1]; 14-28 days pci)
1 | – | COc1cccc2c1C(=O)c1c(O)c3c(c(O)c1C2=O)C[C@@](O)(C(=O)CO)C[C@@H]3O[C@H]1C[C@H](N)[C@H](O)[C@H](C)O1 [doxorubicin, doxorubicin hydrochloride] | 31.5 ± 11.3% | 74.8 ± 7.5 % | 77.3 ± 5.1 % | tended to decrease immediately | –
2 | 48 h | [^177Lu]Lu-DOTA-(Tyr^3)octreotate [[^177Lu]Lu-DOTATATE] | 97.2 ± 0.9 % | 99.6 ± 1.9 % | 100 ± 0.7 % | – | 2 fold
